# Screening data deposited in PubChem BioAssay by The Scripps Research Institute Molecular Screening Center.
# HTRA1 inh – HTRA1 (human) protease inhibition; Q92743; actives 0.5% (n = 340,000); recombinant HTRA1, FP-rhodamine activity-based probe, fluorescence polarization; inhibition, % at 5.96 µM; in the data active = inhibition above about 36%
# PAFAH2 FP inh – PAFAH2 (human) inhibition; Q99487; recombinant PAFAH2, FP-rhodamine activity probe, fluorescence polarization; inhibition, % at 3.39 µM; actives 0.99% (n = 340,000); AID 492956;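 active = inhibition above the mean over all tested compounds plus 3 SD, cut at about 30% in these data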;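 note: inhibitors block probe labeling of enzyme so polarization drops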
# PAFAH1B3 inh – blocks human PAF acetylhydrolase 1B catalytic subunit 3 | inhibition, % at 3.39 µM | Q15102 | actives 0.28% (n = 340,000) | recombinant PAFAH1B3, FP-rhodamine probe, fluorescence polarization | AID 492972;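 active = inhibition above the screen-wide average of all tested compounds plus 3 SD, cut at about 25% in these data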
# PAFAH1B2 inh – PAFAH1B2 (human) inhibition. P68402. recombinant PAFAH1B2, FP-rhodamine activity probe, fluorescence polarization. inhibition, % at 3.39 µM. actives 1.2% (n = 340,000);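 active = inhibition above the mean of all tested compounds plus 3 SD, cut at about 24% in these data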
# Target sequence (P68402 whole entry, looked up): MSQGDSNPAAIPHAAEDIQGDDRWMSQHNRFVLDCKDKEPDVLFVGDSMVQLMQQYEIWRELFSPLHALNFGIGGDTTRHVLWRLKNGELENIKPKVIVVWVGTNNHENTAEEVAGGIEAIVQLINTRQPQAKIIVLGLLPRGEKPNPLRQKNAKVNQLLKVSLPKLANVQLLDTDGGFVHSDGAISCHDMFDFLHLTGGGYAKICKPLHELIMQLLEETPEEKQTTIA
# ABHD4 inh – inhibits mouse alpha/beta hydrolase domain 4. AID 720543. purified mABHD4, FP-Rh probe fluorescence polarization. inhibition, % at 8.92 µM. actives 0.54% (n = 370,000). Q8VD66;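 active = inhibition exceeding the mean over every tested compound plus 3 SD, cut at about 30% in these data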
# Target sequence (Q8VD66 whole entry, looked up, the tested form may be a part): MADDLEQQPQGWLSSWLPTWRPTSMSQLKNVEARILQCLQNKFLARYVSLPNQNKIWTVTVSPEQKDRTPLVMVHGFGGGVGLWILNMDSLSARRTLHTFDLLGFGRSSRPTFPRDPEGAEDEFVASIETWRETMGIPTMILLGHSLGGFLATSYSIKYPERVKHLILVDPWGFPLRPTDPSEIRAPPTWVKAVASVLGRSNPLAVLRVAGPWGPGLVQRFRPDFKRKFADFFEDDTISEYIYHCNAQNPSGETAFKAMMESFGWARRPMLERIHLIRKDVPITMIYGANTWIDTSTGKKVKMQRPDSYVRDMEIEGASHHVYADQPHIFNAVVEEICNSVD
#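 Assay system: mABHD4 protein; medium: HEPES pH 7.0, NaCl, Pluronic buffer; dosing: 8.92 µM, single dose; schedule: 45 min + 60 min at 25 °C; signal: FP readout, ex 525 nm / em 598 nm; read-out: normalized percent inhibition of probe labeling; repeats: single replicate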
# pPAFAH inh – inhibitors of human plasma PAF acetylhydrolase (pPAFAH); recombinant pPAFAH, FP-rhodamine probe fluorescence polarization; inhibition, % at 3.39 µM; actives 1.5% (n = 330,000); AID 463082;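 active = inhibition above the mean inhibition across the screen plus 3 SD, cut at about 25% in these data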;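 note: inhibitors block binding of the rhodamine activity-based probe so polarization drops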
# PAFAH1B3 confirm – confirmation of human PAFAH1B3 inhibitors; shares compounds with PAFAH1B3 inh; AID 493032; recombinant PAFAH1B3, FP-Rh activity-based probe, fluorescence polarization; actives 30% (n = 390); inhibition, % at 3.39 µM;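 active = average inhibition over triplicate runs above the hit cutoff set in the earlier primary screen, cut at about 25% in these data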
# Numbers stand for hits; 0 = inactive; - = no result shown; + = active, no number. In the library only some 2.8% were active in any assay of this set; here they are far more common.
SMILES,HTRA1 inh,PAFAH2 FP inh,PAFAH1B3 inh,PAFAH1B2 inh,ABHD4 inh,pPAFAH inh,PAFAH1B3 confirm
C(=N\C(/N=C/c1ccco1)c1ccco1)/c1ccco1,0,0,0,0,0,0,-
COc1ccc(-c2nnc(Nc3nc4c(OC)cccc4s3)o2)cc1,0,0,0,0,0,0,-
Cc1ccc(NS(=O)(=O)c2cc(C(=O)O)ccc2Cl)cc1,0,0,0,0,0,0,-
COc1ccc(OCC(=O)OCC(=O)NCC2CCCCC2)cc1,0,0,0,0,0,0,-
O=C(NC1CCCCN(Cc2cccc(Cl)c2)C1=O)C1CCCCC1 (stereo unspecified),-,-,-,-,0,-,-
CCOC(=O)[C@@]12CCCC3=C1N(CCC3)C(=O)[C@H]2CC(=O)NCc1cccc2ccccc12,-,-,-,-,0,-,-
CC(C)(C)C(=O)NC1CCCCN(Cc2cccc(C(F)(F)F)c2)C1=O (stereo unspecified),-,-,-,-,0,-,-
Clc1ccc(CSc2nnc(-c3cccs3)o2)cc1Cl,-,-,-,-,0,-,-
CC(C)(C)C(=O)NC1CCCCN(Cc2cccc(Cl)c2)C1=O (stereo unspecified),-,-,-,-,0,-,-
Cc1[nH][nH]c(=O)c1C(c1ccc(-c2cccc(Cl)c2)o1)c1c(C)[nH][nH]c1=O,0,0,46,0,-,0,0
Cc1ccc(C(=O)O)cc1N1C(=O)c2cccc3cc(Br)cc(c23)C1=O,0,0,56.6,0,0,0,56.9
Cn1c(SCC2CCCCC2)nnc1-c1ccco1,-,-,-,-,0,-,-
O=C(N/N=C/c1cc(Br)ccc1O)c1ccncc1,0,0,0,0,0,0,-
CCc1nnc(N/N=C/c2cc(Br)c(O)cc2O)n1N,0,0,26,0,0,0,0
COc1cc(/C=C/C(=O)CC(=O)/C=C/c2ccc(O)c(OC)c2)ccc1O,0,0,26,0,0,0,0
CCCC(=O)N1CCC[C@]2(CC[C@H](CCC(C)=O)O2)C1,-,-,-,-,0,-,-
CC(C)CNC(=O)COC(=O)c1cc(Cl)cc(Cl)c1N,0,0,0,0,0,0,-
Cc1ccccc1C(=O)n1ccc2ccc(-c3ccc4ccn(Cc5ccccc5)c4c3)cc21,-,-,-,-,0,-,-
COc1cc(OC)c(NC2=CC(=O)C(=O)c3ccccc32)cc1Cl,0,0,42,0,0,0,33
Cc1ccccc1-c1cc2c(nn1)-c1ccccc1C2=O,0,0,34,0,0,0,0
CSc1ccc(/C=N/Nc2cccc(C(=O)O)c2)cc1,0,0,33,0,-,-,26
O=C(C1=C(c2ccccc2)C(=O)c2ccccc2C1=O)c1ccccc1,0,0,58,0,0,-,26
Cc1ccc(N2CCN(/N=C/c3cccnc3)CC2)cc1,0,0,0,0,0,-,-
COc1cc(OC)c(C(=O)Nc2ccc(S(=O)(=O)N3CCCCC3)cc2)cc1OC,0,0,29.9,0,0,0,0
CCc1cc(/C(Cc2csc(C)n2)=N/O)c(O)cc1O,0,0,29.0,0,0,0,0
SMILES,HTRA1 inh,PAFAH2 FP inh,PAFAH1B3 inh,PAFAH1B2 inh,ABHD4 inh,pPAFAH inh,PAFAH1B3 confirm
Oc1ccc(/C=C/c2ccccc2F)c2cccnc12,-,-,-,-,0,-,-
Cc1cccc(C(=O)NC2CC3CCC(C2)N3C)c1 (stereo unspecified),0,0,0,0,0,-,-
COc1ccc(/C=C2\C(=O)NC(=O)c3ccccc32)cc1OC,0,0,40.0,0,0,-,0
COn1c(-c2ccccc2)nc2c1CCc1c-2no[n+]1[O-],0,0,26,0,0,0,27
CCOc1ccc(/C=N/NC(=S)NC2CC3C=CC2C3)cc1 (stereo unspecified),-,-,-,-,0,0,-
Cc1nc2sc(C)c(C)c2c(=O)o1,0,0,0,0,0,0,-
O=C(Nc1ccc(F)c(Cl)c1)Nc1csc2ccccc12,0,0,30.4,0,0,0,0
COc1ccc(-c2c(C(=O)c3ccccc3)[nH]c(N)c2C(=O)c2c[nH]c3ccccc23)cc1OC,-,-,-,-,0,-,-
CCOC(=O)c1c(C)oc2c1C(=O)c1ccccc1C2=O,0,0,30,0,0,0,0
O=C(O)c1cccc(NC2=C(n3nnc4ccccc43)C(=O)c3ccccc3C2=O)c1,0,0,29.3,0,0,0,0
O=C(CSc1nccc(=O)[nH]1)N1CCc2ccccc2C1,0,0,28.1,0,0,0,0
COc1cc(/C=N/NC(=O)Cc2nnc(N)s2)cc(OC)c1OC,0,0,0,0,0,0,-
CCNC(=O)N(C)[C@H]1C[C@H]2c3[nH]c4cccc(-c5cccc(F)c5)c4c3CCN2C(=O)[C@H]1[C@H](C)O,-,-,-,-,0,-,-
COc1ccc(S(=O)(=O)Nc2cc(SCC(=O)O)c(O)c3ccccc23)cc1,0,0,44,0,49,0,0
COc1ccccc1N1C(=O)c2ccccc2NC1c1ccncc1 (stereo unspecified),0,0,0,0,0,0,-
C=CC(=O)N=c1sc2ccccc2n1-c1ccccc1,0,0,55,0,0,0,47
Cc1ccc(C2=NOC(=O)/C2=C\C=C\c2ccccc2)cc1,0,0,36.2,0,0,-,28.8
CC(=O)C(C(C)=O)C1(O)C(=O)c2ccccc2C1=O,0,0,34.1,0,0,0,0
COC(=O)[C@@H](Cc1ccc(O)cc1)NC(=O)[C@H]1CCC(=O)N1C(=O)OCc1ccccc1,0,0,0,0,0,0,-
O=c1c2cccc3c2c(nn1CN1CCOCC1)-c1ccccc1-3,0,0,26.4,0,-,0,36.2
CCc1ccc(CCNC(=O)OC2CCC23CCC(c2ccccc2)CC3)cc1 (stereo unspecified),-,-,-,-,0,-,-
CCOC(=O)c1c(C)oc2c1c(CN1CCN(CCO)CC1)c(O)c1ccccc12,0,0,0,0,0,-,-
COC(=O)c1c[nH]c2c1-c1cc(C(=O)OCc3ccccc3)n(S(=O)(=O)c3ccc(C)cc3)c1C(=O)C2=O,0,0,38,0,0,-,0
C[C@@H]1COC(=O)[C@@H](Cc2ccc(F)cc2)C/C=C\C[C@H](CC(=O)N(CCO)Cc2ccccc2)C(=O)N1,0,0,0,0,0,0,-
Cc1nc2sc3c(c2c(=O)o1)CCCC3,0,0,0,0,0,0,-
